Seven compounds from ChEMBL document CHEMBL1141165, “Novel 8-substituted dipyridodiazepinone inhibitors with a broad-spectrum of activity against HIV-1 strains resistant to non-nucleoside reverse transcriptase inhibitors” (J Med Chem, 2005) can be followed below.

Series [1] has as its target T1, Human immunodeficiency virus type 1 reverse transcriptase (Human immunodeficiency virus 1, UniProt Q72547, K103N/Y181C). The series can be described thus: Inhibitory activity of compound dissolved in DMSO was determined against HIV-1 (K103N/Y181C) mutant reverse transcriptase (1-2 nM) by using [3H]-dGTP (71 nM) as substrate, 50 mM Tris/HCl buffer, pH 7.8, incubated for 1 hr at 37 degrees C. An outline of the steps: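 RT at ≈3 nM preincubated 15 min at room temperature with inhibitor, then substrate added. Final mix: 50 mM Tris/HCl pH 7.8, 60 mM NaCl, 2 mM MgCl2, 6 mM DTT, 2 mM GSH, 0.02% Chaps, 3% DMSO, 179 nM poly rC, 18 nM biotin-dG15, 288 nM dGTP, 71 nM 3H-dGTP, 1–2 nM enzyme, inhibitor 10 μM–0.5 nM. Reaction 1 h at 37 °C, quenched with EDTA plus streptavidin SPA beads, CsCl added, scintillation counted.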

For series [2], the target named is T2, Human immunodeficiency virus type 1 reverse transcriptase (Human immunodeficiency virus 1, UniProt Q72547). Put plainly: Inhibitory activity of compound dissolved in DMSO was determined against HIV-1 wild type reverse transcriptase (1-2 nM) by using [3H]dGTP (71 nM) as substrate, 50 mM Tris/HCl buffer, pH 7.8, incubated for 1 h at 37 degrees C. The method, boiled down:
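Wild-type RT preincubated 15 min at room temperature with inhibitor. Final reaction: Tris/HCl 50 mM pH 7.8, NaCl 60 mM, MgCl2 2 mM, DTT 6 mM, GSH 2 mM, Chaps 0.02%, DMSO 3%, poly rC 179 nM, biotin-dG15 18 nM, dGTP 288 nM, 3H-dGTP 71 nM, enzyme 1–2 nM, inhibitor 10 μM–0.5 nM. Run 1 h at 37 °C, EDTA-quenched, read with streptavidin SPA beads.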

Series [3] deals with T2, Human immunodeficiency virus type 1 reverse transcriptase. Put plainly: Effective concentration towards HIV-1 wild type reverse transcriptase activity by 50% measured in cellular assay. An outline of the steps:
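C8166 T-lymphocytes infected at MOI 0.001 with wild-type HIV-1, then cultured 3 days with serial compound dilutions in RPMI 1640 containing 10% FBS, gentamycin and 10 μM β-mercaptoethanol. Supernatants pooled from eight replicate wells. Extracellular p24 measured by antigen immunoassay.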

The target of series [4] is T1, Human immunodeficiency virus type 1 reverse transcriptase. Put plainly: Effective concentration towards HIV-1 K103N/Y181C mutant reverse transcriptase activity by 50% measured in cellular assay. An outline of the steps:
(§1)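 C8166 T-lymphocytes infected at MOI 0.001 with HIV-1 carrying wild-type or mutant RT, then grown 3 days with serial compound dilutions in RPMI 1640 + 10% FBS, 10 μg/mL gentamycin, 10 μM β-mercaptoethanol (also the diluent). Supernatant pooled from eight replica wells; extracellular p24 measured by HIV-1 p24 antigen kit.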

Series [5] concerns C8166. The series can be described thus: Inhibition of HIV replication in T-lymphocyte cell line C8166 infected with K103N/V108I mutant reverse transcriptase upon incubation with the compound for 3 days. Type of series: functional, Homo sapiens. The method, boiled down:
as §1

Series [6] concerns C8166. The series can be described thus: Inhibition of HIV replication in T-lymphocyte cell line C8166 infected with K103N/P225H mutant reverse transcriptase upon incubation with the compound for 3 days. It is filed as functional, Homo sapiens. The method, boiled down: as §1
The test system of series [7] is C8166. The series can be described thus: Inhibition of HIV replication in T-lymphocyte cell line C8166 infected with V106A mutant reverse transcriptase upon incubation with the compound for 3 days. Type of series: functional, Homo sapiens. An outline of the steps: as §1
The subject of series [8] is C8166. Put plainly: Inhibition of HIV replication in T-lymphocyte cell line C8166 infected with Y188L mutant reverse transcriptase upon incubation with the compound for 3 days. Type of series: functional, Homo sapiens. The method, boiled down: as §1
Series [9] deals with C8166. The series can be described thus: Inhibition of HIV replication in T-lymphocyte cell line C8166 infected with K103N/L100I mutant reverse transcriptase upon incubation with the compound for 3 days. It is filed as functional, Homo sapiens. An outline of the steps: as §1
The subject of the next series is Caco-2. Put plainly: Caco-2 permeability upon incubation at 37 degrees C for 180 minutes. It is filed as functional, Homo sapiens. An outline of the steps: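 Cells grown on 12-well Transwell membranes and exposed to test solution for 180 min at 37 °C. Receiving-side (basolateral, A to B) samples analysed by HPLC. Apparent permeability = (ΔQ/Δt)/(A·C0), where ΔQ/Δt is the transport rate, A the monolayer area and C0 the initial donor concentration.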
For orientation: Caco-2 cells form a polarised layer with tight junctions and transporters.

A further series in a line: in vitro. The conditions noted are these: male, human, liver microsomes.

As to `CCN1c2ncc(CCOc3cccc4c(C(=O)O)cccc34)cc2C(=O)N(C)c2cccnc21`, the IC50 (in general, the concentration at which inhibition is half-maximal) was found to be 550 nM in [1] and 60 nM in series [2].

As to `CCN1c2ncc(CCOc3ccc(C(=O)O)cc3Br)cc2C(=O)N(C)c2cccnc21`, the EC50 (in general, the concentration giving half of the maximal effect) came to 3.2 nM in series [3] and 35 nM in [4]. Further, the IC50 in [1] is 300 nM; in series [2], 18 nM.

With `CCN1c2ncc(CCOc3ccc4cc(C(=O)O)ccc4c3)cc2C(=O)N(C)c2cccnc21`, the IC50 in series [1] was 1100 nM; in series [2] it was 14 nM.

For the compound `CCN1c2ncc(CCOc3ccc(C(=O)O)cc3C)cc2C(=O)N(C)c2ccc(F)nc21`, the EC50 was determined as 1.5 nM in [3] and 14 nM in series [4]. In addition, the results for the IC50 in series [1] and in series [2] were 150 nM and 15 nM, respectively. Also, the Antiviral activity is 4 nM with C8166 [5]; 2 nM in the series with C8166 [6]; 27 nM in the series on C8166 [7]; 27 nM in the series with C8166 [8]; 3 nM with C8166 [9].

`CCN1c2ncc(CCOc3ccc(C(=O)O)cc3C)cc2C(=O)N(C)c2ccc(Cl)nc21`: the 50% effective concentration (EC50) in [3] stood at 1.6 nM; in series [4] it was 8.1 nM. Besides, the IC50 was found to be 64 nM in [1] and 10 nM in series [2].

Turning to `CCc1cc(C(=O)O)ccc1OCCc1cnc2c(c1)C(=O)N(C)c1cccnc1N2CC`, the EC50 worked out at 2.2 nM in [3] and 24 nM in [4]. In addition, the IC50 worked out at 430 nM in series [1] and 19 nM in [2].

Regarding `CCN1c2ncc(CCOc3ccc(CCC(=O)O)cc3C)cc2C(=O)N(C)c2cccnc21`, the concentration for a half-maximal effect (EC50) in series [3] was determined as 5.5 nM; in series [4] it was 101 nM. Besides, the IC50 in series [1] was 200 nM; in series [2], 22 nM. Besides, the Caco-2 A-B with Caco-2 worked out at 4.69e-05 cm/s. For the same compound, the half-life (as a rule, the time in which the quantity being followed falls by half) at 10 µM in the series “in vitro” was found to be 3.43 h.
